Screening results from PubChem BioAssay.
T cruzi inh = T. cruzi replication inhibition | T. cruzi beta-gal in NIH3T3, luminescence, 90 h | inhibition, % (concentration not given with the values) | actives 1.4% (n = 300,000) | AID 1885;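 active = mean inhibition across valid replicates above about 55%, limit read from the data; inconclusive = mean below that limit but half or more replicates reach it; inactive = mean below it, under half of replicates reach it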;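 also: signal also drops with host cell toxicity which is not excluded here; higher percent means less beta-gal luminescence so fewer parasites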
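Material: NIH/3T3 host cells with β-galactosidase reporter T. cruzi; Input: 5,000 host fibroblasts per well; Medium: DMEM, 2% fetal bovine serum; Compound: 50 nL DMSO compound solution per well; Schedule: 3 h host attachment, then at least 90 h co-culture; Detection: luminescent β-galactosidase signal after 60 min lysis.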
Calb FLC = C. albicans growth modulation with fluconazole; C. albicans CaCi-2 + fluconazole, Alamar Blue growth, 48 h; growth inhibition, % (test concentration not listed); actives 0.57% (n = 300,000);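 active = growth inhibition above about 58% in most replicates, limit read from the data, passing the limit was not always enough; inconclusive = exactly half the replicates above a set limit; inactive = most replicates below a set limit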;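 also: all wells also contain fluconazole at 8 µg/ml as a sub-toxic cotreatment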
HSF-1 act = increases HSF-1 driven luciferase reporter signal. actives 1.7% (n = 300,000). NIH3T3-HGL HSF-1 luciferase reporter, MG132, 8 h; 100% = twice DMSO control signal. activation, % at 9 µM;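 active = mean replicate activation of at least 50% with a set share of replicates each reaching 50%; inconclusive = only one of those two conditions met; inactive = mean below 50% and too few replicates reaching it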
HSF1 inhib = HSF1 inhibition; activity change, negative = inhibition, % at 7.5 µM (by protocol); NIH3T3-HGL HSE-luciferase, MG132-induced, luminescence 8 h; hits give low values; actives 0.77% (n = 300,000);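 active = more than half of replicate wells show activity change below -50%, luminescence cut by over half; inconclusive = some wells, but at most half, below -50%; inactive = no replicate well below -50%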;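 also: luciferase reports HSF-1 transcriptional activity via heat shock element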
HIF act = HIF pathway transcriptional activation. U2OS HRE-luciferase reporter, luminescence; normalized: DMSO 0%, desferrioxamine 100%. activation, % at 7.5 µM (by protocol). actives 0.32% (n = 300,000);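 active = mean activation of at least 10% of the iron chelator positive control signal, with at least half of replicates also reaching 10%; inconclusive = mean and replicate majority disagree about reaching 10%; inactive = mean and most replicates under 10%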
Large screens that a line does not name were inactive. Rows were chosen to be rich in hits. Some 4.4% of all compounds tested hit in one or more screens of this group.

COc1cc(CCN2C(=O)c3cccc4cccc(c34)C2=O)c(S(=O)(=O)N2CCCCCC2)cc1OC	T cruzi inh 58
OCC[C@@H]1C[C@@H](O)[C@H](O)[C@]2(OCCc3ccccc32)O1	none
CNC(=S)N(Cc1ccco1)Cc1cc2cc(OC)c(OC)cc2[nH]c1=O	HSF-1 act 57
COc1ccc(/C=N/NC(=O)c2nc(-c3ccccc3)n(-c3ccccc3)n2)cc1	none
Cc1cc(C)c(S(=O)(=O)N2CCCOC2CNC(=O)C(=O)NCc2ccco2)c(C)c1 (stereo not drawn)	Calb FLC inconclusive
COCCN(Cc1cc2ccc(C)c(C)c2nc1Cl)C(=O)N1CCOCC1	HSF-1 act 55
COc1ccc(N(CC(=O)Nc2cccnc2)S(C)(=O)=O)cc1	none
Cc1cc(C)c(NC(=O)CSc2nc3[nH]ncc3c(=O)[nH]2)c(C)c1	none
Cc1cc(C(=O)COC(=O)c2ccccc2Br)c(C)n1CC1CCCO1 (stereo not drawn)	HSF1 inhib -91
NNC(=O)c1ccc([N+](=O)[O-])c(CS(=O)(=O)c2ccc(Cl)cc2)c1	HSF-1 act 57
CCCCNC(=S)N/N=C/c1cccc(OCC)c1O	HSF-1 act 80.7
O=C(CSC1=N/C(=C/c2ccc(Cl)c(Cl)c2)C(=O)N1c1ccccc1F)NC1CC1	none
Cc1ccc(-c2csc(NC(=O)/C=C/c3ccco3)c2C(=O)O)cc1	none
CCCOc1cccc(-c2cc(C(=O)N/N=C/c3ccccn3)c3ccccc3n2)c1	HSF-1 act 143
CC(C)OCC1CC(CC(=O)Nc2ccc([N+](=O)[O-])cc2)C(=O)O1 (stereo not drawn)	none
CC(=O)OCC(=O)NCC(=O)c1c[nH]c2ccccc12	HSF1 inhib -61
Cc1nn(Cc2ccc(Cl)cc2)c(C)c1NC(=O)CSc1nc2c(c(C(F)(F)F)n1)CCc1ccccc1-2	T cruzi inh 60.5
COc1ccccc1/C=C/C(=O)NCc1ccccn1	none
CCC1CCCCN1CCCNC(=O)CSc1nc2nc(C)c(Cc3ccc(C)cc3)c(C)n2n1 (stereo not drawn)	HSF1 inhib -66
COc1cnc(-c2ccccn2)nc1NC(C)C	T cruzi inh 77, Calb FLC 113, HIF act 178
[O-][n+]1cccc(C(O)c2ccccc2)c1 (stereo not drawn)	none
O=C(NCc1ccccn1)C(=O)NCC1OCCN1S(=O)(=O)c1ccc(Cl)cc1 (stereo not drawn)	none
CCCc1nc2ccccc2c(C(=O)OCC(=O)N2CCc3ccccc32)c1CC	T cruzi inh 58
O=S(=O)(NCCSc1nnc(-c2ccco2)n1-c1ccccc1)c1ccccc1	none
CCN(C(=O)c1ccc(S(C)(=O)=O)cc1)C12CC3CC(CC(C3)C1)C2	none
Cn1cc([C@@H]2C[C@H]3CN(C4CCCC4)C(=O)[C@]34CCCN24)c(-c2ccccc2)n1	none (no result: HSF-1 act, HSF1 inhib)
Cc1ccc(C[n+]2cccc(-c3ccccc3)c2)c(C)c1	T cruzi inh 72.1
Cc1ccc(NC(=O)C2C(C(=O)O)C3C=CC2C32CC2)cc1 (stereo not drawn)	Calb FLC 79
Cc1ccc(NNC(=O)C(O)(c2cccc(C(F)(F)F)c2)c2cccc(C(F)(F)F)c2)cc1	none
Cc1[nH]n(C(N)=S)c(=O)c1N=Nc1cccc([N+](=O)[O-])c1C	none
O=C(NCCC1CCCCN1S(=O)(=O)c1cccs1)C(=O)Nc1cccc(F)c1 (stereo not drawn)	none
O=[N+]([O-])c1cnn(-c2nc(-c3ccco3)cc(C(F)(F)F)n2)c1	none
Cc1cc(C)c(S(=O)(=O)Nc2nnc(C3CCCCC3)s2)c(C)c1	none (no result: Calb FLC)
Oc1ccccc1-c1nc(NC2CCCC2)c2ccccc2n1	none
Cc1nc(Cl)c(C(=O)NCc2ccccc2)c(C)c1Cl	none
C=CCN(C(=O)CCC(=O)Nc1cc(C)on1)C(C(=O)NC(C)(C)CC)c1cccc(OC)c1OC (stereo not drawn)	none
CCN(CC(=O)Nc1ccc2c(c1)OCCO2)CC(=O)Nc1ccc2c(c1)OCO2	HIF act 54
CCOc1ccccc1NC(=O)CSc1nnc(C2CC2)n1CC	none
O=C(O)CC1SC(=Nc2ccccc2)N(c2ccccc2)C1=O (stereo not drawn)	none (no result: T cruzi inh)
Cc1nc2scc(-c3ccccc3)c2c(=O)n1N=C1C=CC(=O)C=C1	T cruzi inh 67
CN1CCN(CC(O)COCCOc2ccc(Br)cc2)CC1 (stereo not drawn)	T cruzi inh 59
O=C(Nc1nc2ccc(F)cc2s1)C1=COCCO1	none
COc1cc(/C=C(\C#N)c2nc3c(s2)CCCC3)ccc1O	none
Cc1nc(Nc2ccccc2)sc1-c1ccccc1	HSF-1 act 59
CC1(C)COCN1S(=O)(=O)c1ccc(C(=O)Nc2nnc(-c3ccc(Cl)s3)o2)cc1	Calb FLC 79
O=C(NCC1CCCO1)c1onc(CSc2ccc(Cl)cc2)c1C(=O)O (stereo not drawn)	HSF1 inhib -61.2
O=C(O)Cn1c2c(c3ccccc31)CSc1ccc(Cl)cc1-2	HSF-1 act 269.1
Cc1cc(CNC(=O)CCc2nnc(CCCc3ccccc3)o2)nn1C	Calb FLC inconclusive
CC(C)NCC(O)COC1CCC(C(C)(C)C)CC1 (stereo not drawn)	T cruzi inh 57
CC(C)C[C@@H](CO)N1CCN(Cc2cccnc2)CCC1=O	none
Cc1cc(C)c(NC(=O)Nc2ccc3c(c2)OCO3)c(C)c1	HSF1 inhib -75
CN(CC(=O)Nc1ccc(F)cc1)C(=O)c1ccncc1	none
COc1ccc(-c2nnc(SCC(=O)c3ccc(O)cc3O)o2)cc1	none
CCOc1ccc(OCc2nnc(SCC(=O)NC3CCS(=O)(=O)C3)n2-c2ccc(Cl)cc2)cc1 (stereo not drawn)	none
COc1ccc2c(c1)CC/C(=C\C=C\c1ccccc1OC)C2=O	HSF-1 act 58
Cc1cc(N2CCOCC2)n2ncc(-c3ccc(Cl)cc3)c2n1	none (no result: T cruzi inh, HSF-1 act, HSF1 inhib, HIF act)
Cc1cccc(-c2nnc(NC(=O)c3cccs3)s2)c1	HSF1 inhib -80
COc1ccc(NC(=O)CS(=O)(=O)c2ccc(Br)cc2)cc1	none
COc1cc2c(cc1OC)CN(Cc1cc(=O)oc3c(C)c(C)ccc13)CC2	HSF-1 act 58
Cc1cc(C)n(CC(=O)Nc2ccc3c(c2)OCO3)c(=O)c1C#N	none
O=C(CSc1nc2ccccc2[nH]1)c1ccccc1F	HSF-1 act 57
Cc1ccccc1NS(=O)(=O)c1ccc(C(=O)NCC2CCCO2)cc1 (stereo not drawn)	none
COCc1cc(C)nc(SCC(=O)Nc2cc(C(F)(F)F)ccc2N2CCOCC2)c1C#N	T cruzi inh 67.1
COc1ccc(CNC(=O)c2c(C)oc3c2C(=O)c2ccccc2C3=O)cc1	none
Cc1nc(Nc2ccc(C(=O)O)cc2)sc1-c1ccccc1	none
COC(=O)C1=C(SC)N(c2ccc(OC)cc2)C(c2ccccc2)CC1=O (stereo not drawn)	none
